Laboratory results: ChEMBL document CHEMBL1240389, “In vitro and in vivo activities of the novel anticytomegalovirus compound AIC246” (Antimicrob Agents Chemother, 2010)
Calls of active or inactive are those of the source. No cut-off for these calls is given here.

Legend:
Human betaherpesvirus 5 [1] = assay: Antiviral activity against human cytomegalovirus isolate Se infected in NHDF assessed as inhibition of virus-induced cytopathic effect after 6 to 7 days by giemsa staining; format: functional, organism-based; conditions: Human betaherpesvirus 5, isolate Se
In short: (§1)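 NHDF cells (1 × 10⁴/well) mixed with cell-free virus (MOI 0.03) or with infected-cell suspension (MOI 0.001 to 0.002). Compound was added from DMSO stocks in 2-fold serial dilutions, final 250 to 0.00005 μM, in duplicates. Plates were incubated 6 to 7 days at 37°C or until 100% CPE in virus control, then fixed and stained with Giemsa/formalin and scored microscopically. EC₅₀ is 50% CPE inhibition versus untreated infected control.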

Human betaherpesvirus 5 [2] = assay: Antiviral activity against 0.1 MOI human cytomegalovirus AD169 infected in NHDF after 7 days by GFP-based fluorescent reduction assay; format: functional, organism-based; conditions: Human betaherpesvirus 5, AD169, NHDF, 168 h
In short: (§2)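 NHDF cells (1.5 × 10⁴/well) infected with GFP-expressing HCMV AD169 at the stated MOI (range 0.003 to 1 tested). After adsorption the inoculum was replaced, and compound was added in 3-fold serial dilutions, each at least in duplicate. Cells were incubated 7 days at 37°C, then GFP units were read by CCD camera in PBS. EC₅₀ was taken as the % GFPU reduction versus no-drug control. At least triplicate experiments.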

Human betaherpesvirus 5 [3] = assay: Antiviral activity against ganciclovir-resistant human cytomegalovirus isolate E17251S infected in NHDF assessed as inhibition of virus-induced cytopathic effect after 6 to 7 days by giemsa staining; format: functional, organism-based; conditions: Human betaherpesvirus 5, isolate E17251S
In short: (§3)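 Cell-associated virus (infected NHDF cells) used as inoculum, at MOI 0.001 to 0.002, mixed with uninfected NHDF (1 × 10⁴ to 3 × 10⁴ cells/well). Compound was added in 2-fold serial dilutions, final 250 to 0.00005 μM, in duplicates. Incubation was 6 to 7 days at 37°C, followed by Giemsa/formalin staining and visual CPE scoring. EC₅₀ is 50% CPE inhibition versus untreated infected control; at least two independent experiments.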

Human betaherpesvirus 5 [4] = assay: Antiviral activity against human cytomegalovirus AD169 infected in NHDF after 7 days by GFP-based fluorescent reduction assay; format: functional, organism-based; conditions: Human betaherpesvirus 5, AD169, NHDF, 168 h
In short: (§4)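 Incubated 7 days at 37°C, medium swapped for PBS, GFP units read by CCD-camera fluorescence imager. EC50/EC90 from % GFPU reduction versus untreated infected wells by nonlinear regression; at least triplicate experiments.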

Human betaherpesvirus 5 [5] = assay: Antiviral activity against human cytomegalovirus Davis xenograft mouse model assessed as reduction of viral load at 10 to 100 mg/kg, po QD for 9 days measured post last dose; format: functional, organism-based
In short: (§5)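 NOD SCID mice (18 to 25 g) implanted subcutaneously (dorsoscapular) with Gelfoam sponges seeded with 1 × 10⁶ NHDF cells infected with strain Davis (MOI 0.03), bFGF-treated. From 4 h post-transplant, dosed orally by gavage once daily for 9 days in 2% DMSO/0.5% methylcellulose-PBS, 10 ml/kg. Implants then collagenase-digested; recovered cells titrated by plaque assay on NHDF (PFU/ml).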

Human betaherpesvirus 5 [6] = assay: Antiviral activity against human cytomegalovirus isolate Ba infected in NHDF assessed as inhibition of virus-induced cytopathic effect after 6 to 7 days by giemsa staining; format: functional, organism-based; conditions: Human betaherpesvirus 5, isolate Ba; in short: as §1
Human betaherpesvirus 5 [7] = assay: Antiviral activity against human cytomegalovirus AD169 infected in NHDF assessed as inhibition of virus replication at 50 nM measured after 24 to 72 hrs of compound wash by fluorescence assay; format: functional, organism-based
Human betaherpesvirus 5 [8] = assay: Antiviral activity against 1 MOI human cytomegalovirus AD169 infected in NHDF after 7 days by GFP-based fluorescent reduction assay; format: functional, organism-based; conditions: Human betaherpesvirus 5, AD169, NHDF, 168 h
In short: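 NHDF cells (1.5 × 10⁴/well) infected with GFP-expressing HCMV AD169 at increasing MOI (0.003 to 1); after adsorption inoculum replaced, compound added in serial 3-fold dilutions, at least duplicate. 7 days at 37°C, medium swapped for PBS, GFP units read by CCD camera. EC₅₀ = 50% GFPU reduction versus no-drug virus control by nonlinear regression; at least triplicate experiments.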

Human betaherpesvirus 5 [9] = assay: Antiviral activity against 0.03 MOI human cytomegalovirus AD169 infected in NHDF after 7 days by GFP-based fluorescent reduction assay; format: functional, organism-based; conditions: Human betaherpesvirus 5, AD169, NHDF, 168 h; in short: as §2
Human betaherpesvirus 5 [10] = assay: Antiviral activity against ganciclovir-resistant human cytomegalovirus isolate 1947R infected in NHDF assessed as inhibition of virus-induced cytopathic effect after 6 to 7 days by giemsa staining; format: functional, organism-based; conditions: Human betaherpesvirus 5, isolate 1947R; in short: as §3
Human betaherpesvirus 5 [11] = assay: Antiviral activity against human cytomegalovirus isolate E16415S infected in NHDF assessed as inhibition of virus-induced cytopathic effect after 6 to 7 days by giemsa staining; format: functional, organism-based; conditions: Human betaherpesvirus 5, isolate E16415S; in short: as §3
Human betaherpesvirus 5 [12] = assay: Antiviral activity against human cytomegalovirus infected in HEL299 cells after 7 days by GFP-based fluorescent reduction assay; format: functional, organism-based; conditions: Human betaherpesvirus 5, HEL 299, 168 h
In short: (§6)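 Fibroblasts of the stated type (1.5 × 10⁴/well) infected with GFP-expressing recombinant AD169 (HCMV-GFP MOI 0.1 or RV-HG MOI 0.2 to 0.5). After adsorption the inoculum was replaced, with 3-fold serial compound dilutions at least in duplicate, and 7 days at 37°C. GFP units were read by CCD camera in PBS. EC₅₀ was derived from GFPU reduction versus untreated infected wells; at least triplicate runs.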

Human betaherpesvirus 5 [13] = assay: Antiviral activity against human cytomegalovirus Davis infected in NHDF assessed as inhibition of virus-induced cytopathic effect after 6 to 7 days by giemsa staining; format: functional, organism-based; conditions: Human betaherpesvirus 5, Davis; in short: as §1
Human betaherpesvirus 5 [14] = assay: Antiviral activity against human cytomegalovirus isolate 472 infected in NHDF assessed as inhibition of virus-induced cytopathic effect after 6 to 7 days by giemsa staining; format: functional, organism-based; conditions: Human betaherpesvirus 5, isolate 472, NHDF; in short: as §1
Human betaherpesvirus 5 [15] = assay: Antiviral activity against human cytomegalovirus infected in NHDF after 7 days by GFP-based fluorescent reduction assay; format: functional, organism-based; conditions: Human betaherpesvirus 5, NHDF, 168 h; in short: as §6
Human betaherpesvirus 5 [16] = assay: Antiviral activity against 0.003 MOI human cytomegalovirus AD169 infected in NHDF after 7 days by GFP-based fluorescent reduction assay; format: functional, organism-based; conditions: Human betaherpesvirus 5, AD169, NHDF, 168 h; in short: as §2
Human betaherpesvirus 5 [17] = assay: Antiviral activity against human cytomegalovirus AD169 infected in NHDF assessed as inhibition of virus-induced cytopathic effect after 6 to 7 days by giemsa staining; format: functional, organism-based; conditions: Human betaherpesvirus 5, AD169, NHDF; in short: as §1
Human betaherpesvirus 5 [18] = assay: Antiviral activity against human cytomegalovirus isolate La infected in NHDF assessed as inhibition of virus-induced cytopathic effect after 6 to 7 days by giemsa staining; format: functional, organism-based; conditions: Human betaherpesvirus 5, isolate La; in short: as §1
Human betaherpesvirus 5 [19] = assay: Antiviral activity against human cytomegalovirus infected in human HS27 cells after 7 days by GFP-based fluorescent reduction assay; format: functional, organism-based; conditions: Human betaherpesvirus 5, HS27, 168 h
In short: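 GFP reduction assay run in HS27 foreskin fibroblasts instead of NHDF, infected with AD169-GFP; compounds in 3-fold serial dilutions, 7 days at 37°C, GFP units read by camera-based fluorescence detector after PBS exchange. EC50 from % GFPU reduction versus drug-free infected control; at least triplicate experiments.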

Human betaherpesvirus 5 [20] = assay: Antiviral activity against 0.3 MOI human cytomegalovirus AD169 infected in NHDF after 7 days by GFP-based fluorescent reduction assay; format: functional, organism-based; conditions: Human betaherpesvirus 5, AD169, NHDF, 168 h; in short: as §2
Human betaherpesvirus 5 [21] = assay: Antiviral activity against human cytomegalovirus Davis xenograft mouse model assessed as reduction of viral load administered via oral gavage QD for 9 days measured post last dose; format: functional; conditions: Human betaherpesvirus 5, Davis, 216 h; in short: as §5
Human betaherpesvirus 5 [22] = assay: Antiviral activity against human cytomegalovirus infected in human MRC5 cells after 7 days by GFP-based fluorescent reduction assay; format: functional, organism-based; conditions: Human betaherpesvirus 5, MRC5, 168 h
In short: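 MRC5 fibroblasts (1.5 × 10⁴/well) infected with GFP-expressing HCMV AD169; inoculum removed after adsorption, compound in serial 3-fold dilutions, at least duplicate. 7 days at 37°C, then PBS and GFP units read by CCD camera. EC₅₀ = 50% GFPU reduction versus no-drug virus control by nonlinear regression; mean ± SD of independent experiments.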

Human betaherpesvirus 5 [23] = assay: Antiviral activity against human cytomegalovirus infected in human fibroblast assessed as decrease in infectious foci size at 50 nM after 5 days by DAPI staining; format: functional, organism-based
In short: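 Late-stage infected fibroblasts (strictly cell-associated clinical isolate) cocultured with excess uninfected fibroblasts for 5 days with or without 50 nM drug. Methanol-fixed; IE antigen detected by indirect immunofluorescence (mAb E13, Cy3 secondary), nuclei DAPI-counterstained. Quadruplicate; mean infected cells per focus counted.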

Human betaherpesvirus 5 [24] = assay: Antiviral activity against human cytomegalovirus infected in NHLF after 7 days by GFP-based fluorescent reduction assay; format: functional, organism-based; conditions: Human betaherpesvirus 5, 168 h; in short: as §6
Human betaherpesvirus 5 [25] = assay: Antiviral activity against 0.01 MOI human cytomegalovirus AD169 infected in NHDF after 7 days by GFP-based fluorescent reduction assay; conditions: Human betaherpesvirus 5, AD169, NHDF, 168 h
Human betaherpesvirus 5 [26] = assay: Antiviral activity against human cytomegalovirus RV-HG infected in NHDF after 7 days by GFP-based fluorescent reduction assay; format: functional, organism-based; conditions: Human betaherpesvirus 5, RV-HG, 168 h; in short: as §4
[27] = tested on: Human herpesvirus 5 strain AD169; assay: Antiviral activity against ganciclovir-resistant human cytomegalovirus AD169 UL97 M460I infected in NHDF assessed as inhibition of virus-induced cytopathic effect after 6 to 7 days by giemsa staining; format: functional, organism-based; conditions: Human betaherpesvirus 5, UL97 M460I; in short: as §1
Human betaherpesvirus 5 [28] = assay: Antiviral activity against human cytomegalovirus AD169 infected in NHDF assessed as inhibition of virus replication at 50 nM after 96 hrs by fluorescence assay; format: functional, organism-based
Human betaherpesvirus 5 [29] = assay: Antiviral activity against human cytomegalovirus AD169 infected in NHDF at 10 times EC50 treated postinfection and measured after 7 days by GFP-based fluorescent reduction assay
Human betaherpesvirus 5 [30] = assay: Antiviral activity against human cytomegalovirus AD169 infected in NHDF at 50 nM treated after 57 hrs postinfection measured after 7 days by GFP-based fluorescent reduction assay; format: functional, organism-based
Human betaherpesvirus 5 [31] = assay: Antiviral activity against human cytomegalovirus AD169 infected in NHDF at 11 uM treated after 57 hrs postinfection measured after 7 days by GFP-based fluorescent reduction assay; format: functional, organism-based

COc1cccc(N2CCN(C3=Nc4c(F)cccc4[C@H](CC(=O)O)N3c3cc(C(F)(F)F)ccc3OC)CC2)c1 [LETERMOVIR]
EC50 (Human betaherpesvirus 5 [1]): 3.1 nM | EC50 (Human betaherpesvirus 5 [2]): 3.4 nM | EC50 (Human betaherpesvirus 5 [3]): 6.1 nM | EC50 (Human betaherpesvirus 5 [4]): 3.8 nM | EC90 (Human betaherpesvirus 5 [4]): 5.1 nM | inhibition (Human betaherpesvirus 5 [5]): Active | EC50 (Human betaherpesvirus 5 [6]): 5.8 nM | Activity (Human betaherpesvirus 5 [7]): Active | EC50 (Human betaherpesvirus 5 [8]): 4.2 nM | EC50 (Human betaherpesvirus 5 [9]): 2.9 nM | EC50 (Human betaherpesvirus 5 [10]): 2.3 nM | EC50 (Human betaherpesvirus 5 [11]): 2.6 nM | EC50 (Human betaherpesvirus 5 [12]): 3.5 nM | EC50 (Human betaherpesvirus 5 [13]): 4 nM | EC50 (Human betaherpesvirus 5 [14]): 1.8 nM | EC50 (Human betaherpesvirus 5 [15]): 3.5 nM | EC50 (Human betaherpesvirus 5 [16]): 1.3 nM | EC50 (Human betaherpesvirus 5 [17]): 5 nM | EC50 (Human betaherpesvirus 5 [18]): 3.4 nM | EC50 (Human betaherpesvirus 5 [19]): 5.6 nM | EC50 (Human betaherpesvirus 5 [20]): 3.6 nM | ED50 (Human betaherpesvirus 5 [21]): 3 mg/kg/day | ED90 (Human betaherpesvirus 5 [21]): 8 mg/kg/day | EC50 (Human betaherpesvirus 5 [22]): 4.5 nM | Activity (Human betaherpesvirus 5 [23]): Active | EC50 (Human betaherpesvirus 5 [24]): 5 nM | EC50 (Human betaherpesvirus 5 [25]): 1.5 nM | EC50 (Human betaherpesvirus 5 [26]): 4.9 nM | EC90 (Human betaherpesvirus 5 [26]): 7.1 nM | EC50 [27]: 3.9 nM | Activity (Human betaherpesvirus 5 [28]): Active | Activity (Human betaherpesvirus 5 [29]): Active | Activity (Human betaherpesvirus 5 [30]): inactive

CC(C)[C@H](N)C(=O)OCC(CO)OCn1cnc2c(=O)[nH]c(N)nc21 (stereo partly drawn) [VALGANCICLOVIR]
inhibition (Human betaherpesvirus 5 [5]): Active | ED50 (Human betaherpesvirus 5 [21]): 16 mg/kg/day | ED90 (Human betaherpesvirus 5 [21]): > 100 mg/kg/day

CN(C)c1cccc2c(S(=O)(=O)Nc3ccc(NC(=O)C(C)(C)CO)cc3)cccc12
Activity (Human betaherpesvirus 5 [31]): inactive | Activity (Human betaherpesvirus 5 [29]): Active
